Measured values as given in ChEMBL document CHEMBL4732170, “Discovery of Small-Molecule Antagonists of the PWWP Domain of NSD2” (J Med Chem, 2021).
Active and inactive are the calls of the source. The calls are words filed in the database; no cut-off is given here.

How the values were obtained:
[1] = target: DNA (cytosine-5)-methyltransferase 3B (Homo sapiens) (UniProt Q9UBC3); assay: Binding affinity to DNMT3b PWWP domain (unknown origin) assessed as aggregation temperature at 400 uM by heating at 25 to 85 degC by differential static light scattering method
Peregrin (Homo sapiens) = target: T1, Peregrin (Homo sapiens) (UniProt P55201); assay: Binding affinity to BRPF1 PWWP domain (unknown origin) assessed as aggregation temperature at 400 uM by heating at 25 to 85 degC by differential static light scattering method
T1 sequence (whole entry): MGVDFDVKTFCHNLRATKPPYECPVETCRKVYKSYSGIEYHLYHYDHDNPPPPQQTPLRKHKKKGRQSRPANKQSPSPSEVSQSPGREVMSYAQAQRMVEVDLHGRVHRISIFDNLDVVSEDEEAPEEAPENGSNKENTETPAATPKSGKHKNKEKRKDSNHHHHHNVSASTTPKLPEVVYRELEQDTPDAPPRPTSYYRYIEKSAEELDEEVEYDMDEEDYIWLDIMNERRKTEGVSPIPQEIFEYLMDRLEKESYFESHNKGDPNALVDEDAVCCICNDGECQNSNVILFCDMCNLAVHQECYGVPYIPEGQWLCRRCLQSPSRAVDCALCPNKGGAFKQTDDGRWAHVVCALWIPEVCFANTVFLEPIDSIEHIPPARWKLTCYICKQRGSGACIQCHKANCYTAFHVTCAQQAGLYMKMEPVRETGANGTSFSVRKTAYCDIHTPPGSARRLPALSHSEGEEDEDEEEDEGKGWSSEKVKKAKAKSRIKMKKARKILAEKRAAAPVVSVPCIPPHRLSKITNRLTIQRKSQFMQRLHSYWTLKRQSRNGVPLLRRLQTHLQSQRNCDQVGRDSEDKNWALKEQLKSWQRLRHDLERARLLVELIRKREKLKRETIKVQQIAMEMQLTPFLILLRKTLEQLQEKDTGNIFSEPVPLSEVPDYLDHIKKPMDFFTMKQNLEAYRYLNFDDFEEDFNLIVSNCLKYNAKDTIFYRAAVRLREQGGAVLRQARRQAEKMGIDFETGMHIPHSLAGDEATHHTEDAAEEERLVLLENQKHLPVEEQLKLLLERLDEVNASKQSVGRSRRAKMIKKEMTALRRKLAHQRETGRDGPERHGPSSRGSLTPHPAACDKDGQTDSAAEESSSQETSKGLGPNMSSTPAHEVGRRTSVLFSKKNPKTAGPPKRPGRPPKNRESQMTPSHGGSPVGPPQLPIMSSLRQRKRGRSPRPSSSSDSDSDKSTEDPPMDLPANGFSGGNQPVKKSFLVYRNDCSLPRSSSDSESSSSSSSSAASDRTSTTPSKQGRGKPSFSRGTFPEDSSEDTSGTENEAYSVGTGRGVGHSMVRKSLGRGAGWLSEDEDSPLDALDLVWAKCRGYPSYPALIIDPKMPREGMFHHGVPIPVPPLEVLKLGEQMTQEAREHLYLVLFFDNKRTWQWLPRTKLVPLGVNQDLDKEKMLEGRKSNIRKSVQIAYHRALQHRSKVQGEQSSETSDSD

[2] = target: DNA mismatch repair protein Msh6 (Homo sapiens) (UniProt P52701); assay: Binding affinity to MSH6 PWWP domain (unknown origin) assessed as aggregation temperature at 400 uM by heating at 25 to 85 degC by differential static light scattering method
[3] = target: T2, Histone-lysine N-methyltransferase NSD2 (Homo sapiens, UniProt O96028); assay: Binding affinity to NSD2 PWWP1 domain (unknown origin) assessed as dissociation constant by surface plasmon resonance analysis
T2 sequence (O96028 whole entry): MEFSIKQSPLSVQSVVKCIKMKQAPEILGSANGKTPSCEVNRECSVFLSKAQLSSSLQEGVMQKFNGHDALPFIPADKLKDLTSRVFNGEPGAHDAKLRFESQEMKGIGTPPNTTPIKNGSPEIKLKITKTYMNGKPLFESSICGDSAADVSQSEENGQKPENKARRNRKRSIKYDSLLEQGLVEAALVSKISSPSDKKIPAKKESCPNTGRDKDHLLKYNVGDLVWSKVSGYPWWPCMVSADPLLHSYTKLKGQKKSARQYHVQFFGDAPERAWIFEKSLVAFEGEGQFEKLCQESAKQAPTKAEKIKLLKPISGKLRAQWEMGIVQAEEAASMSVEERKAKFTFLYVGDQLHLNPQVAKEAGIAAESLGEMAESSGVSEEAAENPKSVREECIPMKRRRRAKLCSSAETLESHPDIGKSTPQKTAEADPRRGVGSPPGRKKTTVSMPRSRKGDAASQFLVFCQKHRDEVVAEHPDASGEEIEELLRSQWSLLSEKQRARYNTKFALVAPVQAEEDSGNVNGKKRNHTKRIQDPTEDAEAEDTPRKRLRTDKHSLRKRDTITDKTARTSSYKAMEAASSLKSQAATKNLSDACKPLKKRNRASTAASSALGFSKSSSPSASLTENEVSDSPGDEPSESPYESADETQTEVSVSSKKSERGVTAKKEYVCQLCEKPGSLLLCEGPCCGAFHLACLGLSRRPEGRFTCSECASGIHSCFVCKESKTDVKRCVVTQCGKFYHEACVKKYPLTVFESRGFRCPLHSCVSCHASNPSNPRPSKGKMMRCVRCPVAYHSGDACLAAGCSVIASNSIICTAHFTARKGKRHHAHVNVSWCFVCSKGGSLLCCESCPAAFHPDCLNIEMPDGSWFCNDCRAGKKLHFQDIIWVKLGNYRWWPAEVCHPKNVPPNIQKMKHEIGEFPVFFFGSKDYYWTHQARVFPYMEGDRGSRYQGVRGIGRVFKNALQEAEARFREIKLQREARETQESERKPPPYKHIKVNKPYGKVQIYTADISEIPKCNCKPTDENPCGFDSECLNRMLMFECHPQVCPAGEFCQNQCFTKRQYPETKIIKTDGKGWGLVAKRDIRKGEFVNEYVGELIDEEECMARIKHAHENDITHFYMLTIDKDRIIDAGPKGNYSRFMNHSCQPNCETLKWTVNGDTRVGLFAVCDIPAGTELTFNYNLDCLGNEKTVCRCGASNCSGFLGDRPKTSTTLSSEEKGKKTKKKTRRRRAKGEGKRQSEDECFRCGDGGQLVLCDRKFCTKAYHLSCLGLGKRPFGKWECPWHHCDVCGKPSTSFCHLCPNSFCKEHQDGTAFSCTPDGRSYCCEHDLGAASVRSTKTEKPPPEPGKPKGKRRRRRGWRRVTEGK
Outline: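 SPR in single-cycle kinetics, HBS-EP buffer (20 mM HEPES pH 7.4, 150 mM NaCl, 3 mM EDTA, 0.05% Tween-20) with 5% DMSO. Ten concentrations from 200 μM top, twofold dilutions. Contact time 60 s, dissociation 120 s, flow 75 μL/min; Kd derived.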

DNA mismatch repair protein Msh6 (Homo sapiens), sequence (P52701 whole entry, the tested form may be a part): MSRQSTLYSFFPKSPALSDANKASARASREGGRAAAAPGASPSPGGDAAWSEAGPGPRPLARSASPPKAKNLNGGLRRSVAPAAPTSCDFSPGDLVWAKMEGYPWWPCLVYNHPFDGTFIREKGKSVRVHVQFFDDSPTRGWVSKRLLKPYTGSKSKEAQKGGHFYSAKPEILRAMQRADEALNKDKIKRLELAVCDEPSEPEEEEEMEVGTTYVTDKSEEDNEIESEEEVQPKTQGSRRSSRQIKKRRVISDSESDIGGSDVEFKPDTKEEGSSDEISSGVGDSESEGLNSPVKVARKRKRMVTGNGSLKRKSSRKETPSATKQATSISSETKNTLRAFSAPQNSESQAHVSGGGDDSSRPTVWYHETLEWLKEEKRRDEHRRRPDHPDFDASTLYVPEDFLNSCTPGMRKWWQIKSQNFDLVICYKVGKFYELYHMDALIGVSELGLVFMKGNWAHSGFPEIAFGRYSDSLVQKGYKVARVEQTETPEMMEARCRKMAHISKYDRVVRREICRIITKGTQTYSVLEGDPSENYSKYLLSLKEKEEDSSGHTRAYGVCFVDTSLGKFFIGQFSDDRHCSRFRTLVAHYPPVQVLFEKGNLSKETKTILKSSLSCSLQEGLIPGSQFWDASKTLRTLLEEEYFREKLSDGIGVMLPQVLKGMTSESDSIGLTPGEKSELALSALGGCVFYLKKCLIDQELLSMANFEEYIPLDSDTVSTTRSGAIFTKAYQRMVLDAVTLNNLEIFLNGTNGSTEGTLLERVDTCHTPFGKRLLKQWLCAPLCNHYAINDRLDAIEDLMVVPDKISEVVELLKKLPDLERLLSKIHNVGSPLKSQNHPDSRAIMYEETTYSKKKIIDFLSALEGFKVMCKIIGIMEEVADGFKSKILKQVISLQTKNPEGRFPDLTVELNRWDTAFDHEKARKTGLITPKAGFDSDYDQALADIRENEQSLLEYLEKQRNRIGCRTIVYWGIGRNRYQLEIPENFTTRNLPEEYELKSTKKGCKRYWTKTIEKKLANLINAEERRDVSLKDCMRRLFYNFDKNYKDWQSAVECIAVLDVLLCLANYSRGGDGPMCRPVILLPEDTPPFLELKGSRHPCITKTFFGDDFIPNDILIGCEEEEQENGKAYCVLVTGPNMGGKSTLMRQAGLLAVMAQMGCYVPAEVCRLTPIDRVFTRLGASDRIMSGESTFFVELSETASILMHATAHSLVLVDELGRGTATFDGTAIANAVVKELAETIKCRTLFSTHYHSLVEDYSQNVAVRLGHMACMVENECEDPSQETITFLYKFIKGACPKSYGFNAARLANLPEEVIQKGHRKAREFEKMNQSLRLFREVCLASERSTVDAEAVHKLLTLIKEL

N#Cc1ccc(C(C(N)=O)N2CCC2c2ccc(Cl)cc2)cc1 (centres undefined)
Activity [1]: inactive
Activity (Peregrin (Homo sapiens)): inactive
Activity [2]: inactive
Kd [3]: 41 µM
